From paper PMC5074691 (Cell reports, 2016)

Columns and labels:
MORC3 His-ATPase-CW = test: ATPase assay; assay type: biochemical, human; conditions: with DNA
How it was run: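 Human MORC3 His-ATPase-CW (aa 1–455), expressed in E. coli Rosetta2(DE3) pLysS, Ni-NTA purified in HEPES buffers, used at 1.5–3.0 μM. Run 20 min at 22 °C or 30 min at 30 °C, read at A360. SD from ≥3 experiments (two at 30 °C).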

Widom 601 DNA = test: EMSA with Widom 601 DNA; assay type: binding; conditions: 1 to 20 molar excess protein; 601 DNA (3 pM); 20 mM Tris-HCl pH 7.5, 150 mM NaCl, 2 mM DTT; 1 h, room temperature
How it was run: (§1)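 MORC3 His-ATPase (aa 1–392, E. coli-expressed, Ni-NTA purified) is titrated onto the nucleic acid substrate; for 601 DNA, His-ATPase-CW (aa 1–455) is also tested. Mixtures run on 5% polyacrylamide gels in 0.2x TB at 150 V for 1 h on ice, then are stained with ethidium bromide and imaged.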

MORC3-CW E453A = test: 1H,15N TROSY/HSQC NMR titration and competition on MORC3-CW E453A; assay type: binding, human
[1] = tested on: reconstituted nucleosome core particles (NCPs); test: EMSA with nucleosome core particles; assay type: binding; conditions: 1 to 20 molar excess protein; NCPs (3 pM); 20 mM Tris-HCl pH 7.5, 150 mM NaCl, 2 mM DTT; 1 h, room temperature
How it was run: as §1

| Molecule | effect of linked CW on rate of hydrolysis in the presence of DNA (MORC3 His-ATPase-CW) | DNA binding by EMSA (Widom 601 DNA) | chemical shift perturbation / complex formation in TROSY (MORC3-CW E453A; 10 mM HEPES pH 7.4, 100 mM NaCl, 1 mM TCEP, 7% D2O, 298K) | displacement of H3K4me0 from CW E453A:H3K4me0 complex (MORC3-CW E453A; His-ATPase titrated into CW E453A:H3K4me0 (1:4), 10 mM HEPES pH 7.4) | NCP binding by EMSA [1] |
| --- | --- | --- | --- | --- | --- |
| His-ATPase-CW: MORC3 construct harboring linked ATPase and CW domains (aa 1-455), His-tagged (protein, left off: His tag, end not stated, kept) MAAQPPRGIRLSALCPKFLHTNSTSHTWPFSAVAELIDNAYDPDVNAKQIWIDKTVINDHICLTFTDNGNGMTSDKLHKMLSFGFSDKVTMNGHVPVGLYGNGFKSGSMRLGKDAIVFTKNGESMSVGLLSQTYLEVIKAEHVVVPIVAFNKHRQMINLAESKASLAAILEHSLFSTEQKLLAELDAIIGKKGTRIIIWNLRSYKNATEFDFEKDKYDIRIPEDLDEITGKKGYKKQERMDQIAPESDYSLRAYCSILYLKPRMQIILRGQKVKTQLVSKSLAYIERDVYRPKFLSKTVRITFGFNCRNKDHYGIMMYHRNRLIKAYEKVGCQLRANNMGVGVVGIIECNFLKPTHNKQDFDYTNEYRLTITALGEKLNDYWNEMKVKKNTEYPLNLPVEDIQKRPDQTWVQCDACLKWRKLPDGMDQLPEKWYCSNNPDPQFRNCEVPEEPEDE | considerably decreased the rate of hydrolysis in the presence of DNA | impaired | – | – | – |
| His-ATPase: His-tagged isolated ATPase domain of MORC3 (aa 1-392) (protein, left off: His tag, end not stated, kept) MAAQPPRGIRLSALCPKFLHTNSTSHTWPFSAVAELIDNAYDPDVNAKQIWIDKTVINDHICLTFTDNGNGMTSDKLHKMLSFGFSDKVTMNGHVPVGLYGNGFKSGSMRLGKDAIVFTKNGESMSVGLLSQTYLEVIKAEHVVVPIVAFNKHRQMINLAESKASLAAILEHSLFSTEQKLLAELDAIIGKKGTRIIIWNLRSYKNATEFDFEKDKYDIRIPEDLDEITGKKGYKKQERMDQIAPESDYSLRAYCSILYLKPRMQIILRGQKVKTQLVSKSLAYIERDVYRPKFLSKTVRITFGFNCRNKDHYGIMMYHRNRLIKAYEKVGCQLRANNMGVGVVGIIECNFLKPTHNKQDFDYTNEYRLTITALGEKLNDYWNEMKVKKNTE | – | resulted in a shift of the DNA and/or NCP bands | Substantial chemical shift perturbations | could not efficiently displace H3K4me0 | resulted in a shift of the DNA and/or NCP bands |
